Publication PMC7671694 (Pharmaceutical Biology, 2020)
“Also recorded” adds a separate entry of the source.

Assays:
Format in all cases: in vivo, Swiss male mice
[1] = tested on: scopolamine-induced memory impairment in mice; experiment: Novel object recognition test; details: test phase
How it was run: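 Swiss male mice, n = 10/group. Test compound (5, 10 or 15 mg/kg) p.o. in saline 1 h before, scopolamine 1.5 mg/kg i.p. 30 min before. Box is 45 × 45 × 50 cm; 5-min sample phase, then 5-min test 24 h later with one object replaced. Nose/forepaw contact is scored as exploration, normalized to total exploration time. Repeated-measures two-way ANOVA, Tukey; mean ± SEM.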

[2] = tested on: scopolamine-induced memory impairment in mice; experiment: Y-maze test in scopolamine-treated mice; details: scopolamine 1.5 mg/kg i.p. alone; compared with control group; p < 0.01
How it was run: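 Swiss male mice, n = 10/group. Test compound p.o. in saline 1 h before, scopolamine 1.5 mg/kg i.p. 30 min before a 10-min session. Arm entry means all four legs inside. Alternation (%) = alternations/(total entries − 2) × 100; entries serve as locomotor index. Arms cleaned with 10% ethanol. One-way ANOVA, Tukey; mean ± SEM.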

[3] = tested on: scopolamine-induced memory impairment in mice; experiment: Morris water maze; details: scopolamine 1.5 mg/kg i.p. alone
How it was run: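 Swiss male mice, n = 10/group. Test compound p.o. in saline 1 h before, scopolamine 1.5 mg/kg i.p. 30 min before each session. Training runs over 6 days, 4 trials/day about 2 min apart, maximum 1 min per trial, then 10 s on the platform if not found. Day 7 probe without platform. Mean ± SEM; repeated-measures two-way ANOVA (training), one-way ANOVA (probe), Tukey.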

[4] = training trials, day 1 to day 6

Structure (SMILES) | normalized time exploring novel object versus familiar object ([1]; 5 mg/kg p.o. + scopolamine 1.5 mg/kg i.p., p < 0.001) | spontaneous alternation (%) [2] | normalized time exploring novel object versus familiar object ([1]; scopolamine 1.5 mg/kg i.p. alone, p > 0.05) | time spent in the target quadrant ([3]; probe trial day 7, compared with control group) | escape latency [3, 4] | travel (swimming) distance [3, 4]
COc1cc2c(cc1OC)C(=O)C(CC1CCN(Cc3ccccc3)CC1)C2 (stereo not drawn) [donepezil] | significantly longer |  |  |  |  | 
CN1[C@@H]2C[C@@H](OC(=O)[C@H](CO)c3ccccc3)C[C@H]1[C@@H]1O[C@@H]12 [scopolamine] |  | significantly lower; also recorded: significantly decreased | no statistically significant difference | significantly lower; also recorded: decreased | no significant differences | no significant differences
